Common to all, as to format: cell-based
Data set [1] concerns PC-12. The experiment in a line: Cytotoxicity in rat PC-12 cells assessed as reduction in cell viability at 12.5 to 50 uM incubated for 18 hrs by Cell Titer-Glo assay. Conditions: pc-12, 18 h, dose 12.5-50 µM. The essentials:
(§1)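 Cells seeded at 1.5 million per 10-cm dish. Next day they were replated at 10,000 cells/well and rested 4 h. Ligand or vehicle (water, ethanol or DMSO, by ligand) was added in dose-response format in quadruplicate. After 18 h, viability was read by CellTiter-Glo luminescence. Data are mean ± s.e.m., generally representative of 2 independent experiments. One-way ANOVA versus vehicle.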
(In general: Cellular ATP, detected with luciferase, serves as a proxy for viable cell number.)

The subject of a further data set is SKNBE2. The experiment in a line: Modulation of Gal4-fused VP16 expressed in SKNBE(2) cells co-transfected with UAS repoter gene assessed as decrease in luciferase activity at 12.5 to 50 uM incubated for 18 hrs by luciferase reporter gene assay. Conditions: Human alphaherpesvirus 2, filed as modulator, dose 12.5-50 µM. The essentials:
(§2)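 Cells in 10-cm dishes were transfected with Gal4-VP16 expression plasmid (2 μg) plus 5xUAS-luciferase reporter (2 μg) for 18 h. They were replated at 10,000 cells/well for 4 h, then given ligand or vehicle (water, ethanol or DMSO) in quadruplicate for 18 h. Luciferase was read with Britelite Plus. Fold change is versus vehicle-treated cells, with one-way ANOVA versus vehicle.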

The target of data set [2] is Nuclear receptor subfamily 4 group A member 2 (Homo sapiens) (UniProt P43354). Nature of the data set: Modulation of full length human Nurr1 expressed in SKNBE(2) cells co-transfected with RXRalpha and luciferase reporter plasmid harboring NurRE response element assessed as decrease in luciferase activity at 12.5 to 50 uM incubated for 18 hrs by luciferase reporter gene assay. Conditions: SKNBE2, filed as modulator, dose 12.5-50 µM. In a few lines:
(§3)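 SK-N-BE(2)-C cells were kept in 1:1 EMEM/F12 with 10% FBS at 37°C and 5% CO2. They were cotransfected with full-length Nurr1 (1 μg), full-length RXRα (1 μg) and 3xNBRE- or 3xNurRE-luc reporter (6 μg) for 18 h, replated at 10,000 cells/well for 4 h, and then treated with ligand or vehicle in quadruplicate for 18 h. The readout was luciferase luminescence as fold over vehicle, reported as mean ± s.e.m. (n=4) from 2 independent experiments, one-way ANOVA.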
(In a reporter assay the amount or activity of a reporter protein is the signal.)

Another data set concerns HEK293T. The experiment in a line: Modulation of Gal4-fused VP16 expressed in HEK293T cells co-transfected with UAS repoter gene assessed as decrease in luciferase activity at 12.5 to 50 uM incubated for 18 hrs by luciferase reporter gene assay. The conditions noted are these: Human alphaherpesvirus 2, filed as modulator, dose 12.5-50 µM. The essentials: as §2
A further data set relates to HEK-293T. The experiment in a line: Cytotoxicity in human HEK293T cells assessed as reduction in cell viability at 12.5 to 50 uM incubated for 18 hrs by Cell Titer-Glo assay. The conditions noted are these: dose 12.5-50 µM. The essentials: as §1
Data set [3] concerns the target Nuclear receptor subfamily 4 group A member 2 (Homo sapiens) (UniProt P43354). Nature of the data set: Modulation of full length human Nurr1 expressed in HEK293T cells co-transfected with RXRalpha and luciferase reporter plasmid harboring NBRE response element assessed as decrease in luciferase activity at 12.5 to 50 uM incubated for 18 hrs by luciferase reporter gene assay. Conditions: filed as modulator, dose 12.5-50 µM. In a few lines: (§4)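 Full-length Nurr1 plasmid, alone (2 μg) or 1 μg plus full-length RXRα (1 μg), cotransfected with 3xNBRE- or 3xNurRE-luciferase reporter (6 μg) using Lipofectamine 2000, 18 h. Cells replated at 10,000/well for 4 h. Four ligand concentrations, or vehicle (water, ethanol or DMSO), added in quadruplicate for 18 h. Luciferase read. Fold change vs vehicle, mean ± s.e.m., one-way ANOVA vs vehicle.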

Data set [4] shares this target. The experiment in a line: Modulation of full length human Nurr1 expressed in HEK293T cells co-transfected with RXRalpha and luciferase reporter plasmid harboring NBRE response element assessed as increase in luciferase activity at 12.5 to 50 uM incubated for 18 hrs by luciferase reporter gene assay. Conditions: filed as modulator, dose 12.5-50 µM. In a few lines:
as §4

The target is the same in data set [5]. The experiment in a line: Modulation of full length human Nurr1 expressed in SKNBE(2) cells co-transfected with luciferase reporter plasmid harboring NurRE response element assessed as decrease in luciferase activity at 12.5 to 50 uM incubated for 18 hrs by luciferase reporter gene assay. The conditions noted are these: SKNBE2, filed as modulator, dose 12.5-50 µM.

For data set [6] the target is unchanged. The experiment in a line: Modulation of full length human Nurr1 expressed in SKNBE(2) cells co-transfected with luciferase reporter plasmid harboring NBRE response element assessed as decrease in luciferase activity at 12.5 to 50 uM incubated for 18 hrs by luciferase reporter gene assay. The conditions noted are these: SKNBE2, filed as modulator, dose 12.5-50 µM. The essentials:
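Transfection of SK-N-BE(2)-C cells (1:1 EMEM/F12, 10% FBS, 37°C, 5% CO2) used full-length Nurr1 alone (2 μg, no RXRα) with 3xNBRE- or 3xNurRE-luciferase reporter (6 μg) for 18 h. Cells were replated at 10,000/well for 4 h, then exposed to ligand or vehicle in quadruplicate for 18 h. Luminescence was expressed as fold over vehicle, as mean ± s.e.m. (n=4) from 2 independent experiments, one-way ANOVA against vehicle.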

The target is the same in data set [7]. Nature of the data set: Modulation of full length human Nurr1 expressed in HEK293T cells co-transfected with luciferase reporter plasmid harboring NurRE response element assessed as decrease in luciferase activity at 12.5 to 50 uM incubated for 18 hrs by luciferase reporter gene assay. Conditions: filed as modulator, dose 12.5-50 µM. The essentials: as §4

Data set [8] has the same target. Nature of the data set: Modulation of full length human Nurr1 expressed in SKNBE(2) cells co-transfected with RXRalpha and luciferase reporter plasmid harboring NBRE response element assessed as decrease in luciferase activity at 12.5 to 50 uM incubated for 18 hrs by luciferase reporter gene assay. Conditions: SKNBE2, filed as modulator, dose 12.5-50 µM. The essentials:
as §3

For data set [9] the target is unchanged. The experiment in a line: Modulation of full length human Nurr1 expressed in HEK293T cells co-transfected with RXRalpha and luciferase reporter plasmid harboring NurRE response element assessed as decrease in luciferase activity at 12.5 to 50 uM incubated for 18 hrs by luciferase reporter gene assay. Conditions: filed as modulator, dose 12.5-50 µM. The essentials: as §4

For data set [10] the target is unchanged. Nature of the data set: Modulation of full length human Nurr1 expressed in PC12 cells co-transfected with luciferase reporter plasmid harboring NurRE response element at 12.5 to 50 uM incubated for 18 hrs by luciferase reporter gene assay. Conditions: PC-12, dose 12.5-50 µM. The essentials: (§5)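 Here PC12 cells (FK-12 medium, 15% horse serum, 2.5% FBS, 37°C, 5% CO2) received full-length Nurr1 (2 μg) without RXRα, plus 3xNBRE- or 3xNurRE-luciferase reporter (6 μg), for 18 h. Cells were replated at 10,000/well for 4 h, then treated with ligand or vehicle in quadruplicate for 18 h. Luciferase luminescence was normalized to vehicle-treated cells. Results are mean ± s.e.m. (n=4) from 2 independent experiments, with one-way ANOVA against vehicle.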

Data set [11] has the same target. Nature of the data set: Modulation of full length human Nurr1 expressed in PC12 cells co-transfected with luciferase reporter plasmid harboring NBRE response element at 12.5 to 50 uM incubated for 18 hrs by luciferase reporter gene assay. Conditions: PC-12, dose 12.5-50 µM. In a few lines: as §5
The target is the same in data set [12]. The experiment in a line: Modulation of full length human Nurr1 expressed in PC12 cells co-transfected with RXRalpha and luciferase reporter plasmid harboring NurRE response element at 12.5 to 50 uM incubated for 18 hrs by luciferase reporter gene assay. The conditions noted are these: PC-12, dose 12.5-50 µM. The essentials: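 PC12 cells were grown at 37°C and 5% CO2 in […] medium with 15% horse serum and 2.5% FBS. They were transfected with full-length Nurr1 (1 μg) plus full-length RXRα (1 μg) and 3xNBRE- or 3xNurRE-luciferase reporter (6 μg) for 18 h, then replated at 10,000 cells/well for 4 h. Ligand or vehicle (water, ethanol or DMSO) was added in quadruplicate for 18 h. Luminescence was read as fold change over vehicle. Results are mean ± s.e.m., n=4, from 2 independent experiments, analysed by one-way ANOVA against vehicle.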

For data set [13] the target is unchanged. The experiment in a line: Modulation of full length human Nurr1 expressed in SKNBE(2) cells co-transfected with RXRalpha and luciferase reporter plasmid harboring NBRE response element assessed as increase in luciferase activity at 12.5 to 50 uM incubated for 18 hrs by luciferase reporter gene assay. Conditions: SKNBE2, filed as modulator, dose 12.5-50 µM. The essentials: as §3

For the next data set, the system named is SK-N-BE(2). The experiment in a line: Cytotoxicity in human SKNBE2 cells assessed as reduction in cell viability at 12.5 to 50 uM incubated for 18 hrs by Cell Titer-Glo assay. Conditions: dose 12.5-50 µM. In a few lines:
as §1

Data set [14] concerns PC-12. Nature of the data set: Modulation of Gal4-fused VP16 expressed in PC12 cells co-transfected with UAS repoter gene assessed as decrease in luciferase activity at 12.5 to 50 uM incubated for 18 hrs by luciferase reporter gene assay. The conditions noted are these: Human alphaherpesvirus 2, filed as modulator, dose 12.5-50 µM. The essentials: as §2
The target of data set [15] is Nuclear receptor subfamily 4 group A member 2 (Homo sapiens) (UniProt P43354). Nature of the data set: Modulation of full length human Nurr1 expressed in HEK293T cells co-transfected with luciferase reporter plasmid harboring NBRE response element assessed as decrease in luciferase activity at 12.5 to 50 uM incubated for 18 hrs by luciferase reporter gene assay. The conditions noted are these: filed as modulator, dose 12.5-50 µM. The essentials:
as §4

Activity calls are given as the source filed them. The rule behind the calls is not given here.

Sequence of Nuclear receptor subfamily 4 group A member 2 (Homo sapiens) (P43354 whole entry): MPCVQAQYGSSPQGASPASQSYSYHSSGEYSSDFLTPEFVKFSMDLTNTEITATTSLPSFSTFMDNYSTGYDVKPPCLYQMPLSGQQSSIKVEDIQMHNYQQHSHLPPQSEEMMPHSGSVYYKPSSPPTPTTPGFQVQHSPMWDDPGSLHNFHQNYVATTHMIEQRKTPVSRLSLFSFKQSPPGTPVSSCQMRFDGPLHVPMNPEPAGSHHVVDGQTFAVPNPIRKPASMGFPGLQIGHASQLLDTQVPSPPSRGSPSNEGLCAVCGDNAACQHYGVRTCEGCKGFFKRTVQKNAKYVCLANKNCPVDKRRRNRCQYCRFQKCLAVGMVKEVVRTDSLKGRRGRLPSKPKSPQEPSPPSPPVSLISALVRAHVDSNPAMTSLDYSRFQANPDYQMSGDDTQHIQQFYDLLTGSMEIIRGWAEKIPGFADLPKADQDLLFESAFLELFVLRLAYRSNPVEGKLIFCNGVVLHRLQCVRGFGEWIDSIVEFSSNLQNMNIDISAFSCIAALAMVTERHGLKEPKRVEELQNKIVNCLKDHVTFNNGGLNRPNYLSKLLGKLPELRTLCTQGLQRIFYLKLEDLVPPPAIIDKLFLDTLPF

Consider `Clc1ccc(C(c2c[nH]c3ccccc23)c2c[nH]c3ccccc23)cc1`, for which the Activity entry with PC-12 [1], in the data set with HEK-293T and with SK-N-BE(2) was “Toxic” throughout. The result (with SKNBE2; in data set [2]; in the data set with HEK293T; in data set [3]; in data set [4]; in data set [5]) was Active. The outcome (in data set [6]; in data set [7]; in data set [8]; in data set [9]; in data set [13]; with PC-12 [14]) was Active. The result in data set [15] was Active. Moreover, the result in data set [10], in data set [11] and in data set [12] was inactive.

(Values after ChEMBL document CHEMBL5030505, “Assessment of NR4A Ligands That Directly Bind and Modulate the Orphan Nuclear Receptor Nurr1” (J Med Chem, 2020).)
